Test results from ChEMBL document CHEMBL4715825, “Synthesis and biological evaluations of marine oxohexadecenoic acids: PPARα/γ dual agonism and anti-diabetic target gene effects” (Eur J Med Chem, 2018).
The source made the active and inactive calls. The rule behind the calls is not given here.

Tests used:
[1] = Cytotoxicity against African green monkey COS-1 cells assessed as cell viability at EC50 concentration for PPAR activation assay by LDH assay; type: cell-based; conditions: chlorocebus aethiops, read-out: Activity
Summary of the method: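 Assayed in the same COS-1 cultures as the Gal4-LBD PPAR reporter assays. Lactate dehydrogenase released into the medium was measured with a commercial kit per the maker's protocol. Absorbance was read at 492/750 nm.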

[2] = Cytotoxicity against African green monkey COS-1 cells assessed as cell viability at EC50 concentration for PPAR activation assay by XTT assay; type: cell-based; conditions: chlorocebus aethiops, read-out: Activity
Summary of the method: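 Run on COS-1 cells treated in parallel with the Gal4-LBD PPAR reporter assays. Metabolic NAD(P)H flux was measured by kit XTT assay per the maker's protocol. Absorbance was read at 450/690 nm.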

[3] = target: T1, Peroxisome proliferator-activated receptor gamma (Homo sapiens) (UniProt P37231); test: Agonist activity at human PPARgamma in 8 day differentiated human SGBS cells assessed as decrease in TNF gene expression at 2 uM incubated for 24 hrs by SYBR-green based qPCR analysis
T1 sequence (whole entry): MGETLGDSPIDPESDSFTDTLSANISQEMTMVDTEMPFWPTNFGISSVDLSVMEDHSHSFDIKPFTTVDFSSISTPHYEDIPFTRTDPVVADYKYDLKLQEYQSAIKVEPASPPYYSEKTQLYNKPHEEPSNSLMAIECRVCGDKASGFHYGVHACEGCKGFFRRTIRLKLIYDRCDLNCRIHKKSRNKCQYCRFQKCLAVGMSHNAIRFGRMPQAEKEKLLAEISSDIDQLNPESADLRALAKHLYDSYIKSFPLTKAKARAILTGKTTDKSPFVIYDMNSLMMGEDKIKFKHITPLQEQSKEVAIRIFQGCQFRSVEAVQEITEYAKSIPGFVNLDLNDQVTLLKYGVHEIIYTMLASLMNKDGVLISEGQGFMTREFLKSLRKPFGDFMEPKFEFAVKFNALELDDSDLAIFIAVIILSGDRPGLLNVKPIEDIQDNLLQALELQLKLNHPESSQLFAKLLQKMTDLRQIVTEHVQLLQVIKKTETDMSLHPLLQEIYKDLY

[4] = target: T1, Peroxisome proliferator-activated receptor gamma (Homo sapiens); test: Agonist activity at human PPARgamma in 8 day differentiated human SGBS cells assessed as decrease in CXCL1 gene expression at 2 uM incubated for 24 hrs by SYBR-green based qPCR analysis
[5] = target: T1, Peroxisome proliferator-activated receptor gamma (Homo sapiens); test: Agonist activity at human PPARgamma in 8 day differentiated human SGBS cells assessed as decrease in CXCL5 gene expression at 2 uM incubated for 24 hrs by SYBR-green based qPCR analysis
[6] = target: T1, Peroxisome proliferator-activated receptor gamma (Homo sapiens); test: Agonist activity at human PPARgamma in 8 day differentiated human SGBS cells assessed as decrease in IL-1 beta gene expression at 2 uM incubated for 24 hrs by SYBR-green based qPCR analysis
[7] = target: T1, Peroxisome proliferator-activated receptor gamma (Homo sapiens); test: Agonist activity at human PPARgamma in 8 day differentiated human SGBS cells assessed as decrease in […] gene expression at 2 uM incubated for 24 hrs by SYBR-green based qPCR analysis
[8] = target: T2, Peroxisome proliferator-activated receptor alpha (Homo sapiens, UniProt Q07869); test: Agonist activity at recombinant human PPARalpha LBD (168 to 468 residues) expressed in African green monkey COS-1 cells incubated for 18 hrs by luciferase reporter gene assay; type: cell-based
T2 sequence (Q07869 whole entry): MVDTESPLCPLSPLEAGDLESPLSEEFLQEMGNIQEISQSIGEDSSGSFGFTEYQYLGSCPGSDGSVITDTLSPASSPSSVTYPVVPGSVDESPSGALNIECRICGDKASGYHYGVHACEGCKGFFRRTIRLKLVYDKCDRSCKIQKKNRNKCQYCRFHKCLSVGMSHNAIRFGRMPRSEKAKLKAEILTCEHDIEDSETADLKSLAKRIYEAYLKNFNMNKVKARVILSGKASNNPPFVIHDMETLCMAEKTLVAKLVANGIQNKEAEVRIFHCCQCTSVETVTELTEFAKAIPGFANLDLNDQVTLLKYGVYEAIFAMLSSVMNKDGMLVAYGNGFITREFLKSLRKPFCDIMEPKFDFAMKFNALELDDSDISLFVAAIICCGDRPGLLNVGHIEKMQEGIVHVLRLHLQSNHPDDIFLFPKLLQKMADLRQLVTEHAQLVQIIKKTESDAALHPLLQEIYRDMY
Summary of the method: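 Transient Gal4 one-hybrid assay in COS-1 cells (7×10^4 per well), transfected 24 h after seeding. Plasmids were Gal4-DBD fused to the human nuclear receptor LBD, a 5×UAS-SV40 luciferase reporter and pRL-CMV Renilla control. Ligand in DMSO (final 0.1%) was added 5 h post-transfection. Dual-luciferase activity was read after 18 h, expressed as RLU, from three biological replicates in quadruplicate.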

SMILES: CN(CCOc1ccc(CC2SC(=O)NC2=O)cc1)c1ccccn1 (configuration not stated) [ROSIGLITAZONE]
- viability [1]: > 95%
- viability [2]: > 95%
- Activity [3]: inactive
- Activity [4]: inactive
- Activity [5]: inactive
- Activity [6]: inactive
- Activity [7]: inactive

SMILES: Cc1cccc(Nc2cc(Cl)nc(SCC(=O)O)n2)c1C [PIRINIXIC ACID]
- viability [1]: > 95%
- viability [2]: > 95%

SMILES: CCCCCCCCCCCCCCCC(=O)O [PALMITIC ACID]
- EC50 [8]: 35 µM
- viability [1]: > 95%
- viability [2]: > 90%
